Reference: ChEMBL document CHEMBL4145650, “Napabucasin and Related Heterocycle-Fused Naphthoquinones as STAT3 Inhibitors with Antiproliferative Activity against Cancer Cells” (J Nat Prod, 2018)
Active and inactive are the calls of the source. The rule behind the calls is not given here.

Key:
MDA-MB-231 [1] = assay: Cell cycle arrest in human MDA-MB-231 cells assessed as accumulation at S phase at 3 uM measured after 24 hrs by propidium iodide staining based flow cytometry (reference value: 12%); format: functional
MDA-MB-231 [2] = assay: Cell cycle arrest in human MDA-MB-231 cells assessed as accumulation at sub-G0 phase at 1 uM measured after 24 hrs by propidium iodide staining based flow cytometry (reference value: 3%); format: functional
MDA-MB-231 [3] = assay: Antiproliferative activity against human MDA-MB-231 cells measured after 48 hrs by MTT assay; format: functional, cell-based; conditions: MDA-MB-231, 48 h
Summary of the method: (§1)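 Cells kept in 10% FBS medium with penicillin/streptomycin/L-glutamine at 37 °C, 5% CO2 (MDA-MB-231 in DMEM, K562 in RPMI 1640). Viability read by MTT reduction to formazan after 48 h of exposure. IC50 obtained by nonlinear regression against vehicle control, given as mean ±SD of three independent experiments (n = 2 where footnoted).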

MDA-MB-231 [4] = assay: Cell cycle arrest in human MDA-MB-231 cells assessed as accumulation at G2 phase at 3 uM measured after 24 hrs by propidium iodide staining based flow cytometry (reference value: 23%); format: functional
MDA-MB-231 [5] = assay: Cell cycle arrest in human MDA-MB-231 cells assessed as accumulation at G1 phase at 30 uM measured after 24 hrs by propidium iodide staining based flow cytometry (reference value: 62%); format: functional
MDA-MB-231 [6] = assay: Induction of superoxide generation in human MDA-MB-231 cells at 5 umol/L measured after 24 hrs by DHE staining based flow cytometry; format: functional, cell-based
Summary of the method: (§2)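 Cells were treated with compound at 5 μmol/L or DMSO for 24 h, with or without dicoumarol preincubation (5 μmol/L, 30 min), then stained with DHE for 30 min. 2-OH-DHE fluorescence was read by flow cytometry and expressed relative to vehicle control. At least three independent measurements.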

MDA-MB-231 [7] = assay: Cell cycle arrest in human MDA-MB-231 cells assessed as accumulation at G1 phase at 3 uM measured after 24 hrs by propidium iodide staining based flow cytometry (reference value: 62%); format: functional
K562 [8] = assay: Induction of superoxide generation in human K562 cells at 5 umol/L measured after 24 hrs in presence of NQO1 inhibitor dicoumarol by DHE staining based flow cytometry; format: functional, cell-based; summary of the method: as §2
MDA-MB-231 [9] = assay: Induction of apoptosis in human MDA-MB-231 cells assessed as viable cells at 10 umol/L measured after 8 hrs by annexin-V-FITC/7-AAD staining based flow cytometric analysis (reference value: 97 to 98%); format: functional; conditions: MDA-MB-231, 8 h, read-out: Activity
MDA-MB-231 [10] = assay: Cell cycle arrest in human MDA-MB-231 cells assessed as accumulation at G1 phase at 1 uM measured after 24 hrs by propidium iodide staining based flow cytometry (reference value: 62%); format: functional
MDA-MB-231 [11] = assay: Cell cycle arrest in human MDA-MB-231 cells assessed as accumulation at G2 phase at 30 uM measured after 24 hrs by propidium iodide staining based flow cytometry (reference value: 23%); format: functional
MDA-MB-231 [12] = assay: Cell cycle arrest in human MDA-MB-231 cells assessed as accumulation at S phase at 1 uM measured after 24 hrs by propidium iodide staining based flow cytometry (reference value: 12%); format: functional
[13] = target: T1, Signal transducer and activator of transcription 3 (Homo sapiens, UniProt P40763); assay: Inhibition of STAT3 phosphorylation at Y705 in human MDA-MB-231 cells after 4 hrs by HTRF assay; format: cell-based
T1 sequence (P40763 whole entry): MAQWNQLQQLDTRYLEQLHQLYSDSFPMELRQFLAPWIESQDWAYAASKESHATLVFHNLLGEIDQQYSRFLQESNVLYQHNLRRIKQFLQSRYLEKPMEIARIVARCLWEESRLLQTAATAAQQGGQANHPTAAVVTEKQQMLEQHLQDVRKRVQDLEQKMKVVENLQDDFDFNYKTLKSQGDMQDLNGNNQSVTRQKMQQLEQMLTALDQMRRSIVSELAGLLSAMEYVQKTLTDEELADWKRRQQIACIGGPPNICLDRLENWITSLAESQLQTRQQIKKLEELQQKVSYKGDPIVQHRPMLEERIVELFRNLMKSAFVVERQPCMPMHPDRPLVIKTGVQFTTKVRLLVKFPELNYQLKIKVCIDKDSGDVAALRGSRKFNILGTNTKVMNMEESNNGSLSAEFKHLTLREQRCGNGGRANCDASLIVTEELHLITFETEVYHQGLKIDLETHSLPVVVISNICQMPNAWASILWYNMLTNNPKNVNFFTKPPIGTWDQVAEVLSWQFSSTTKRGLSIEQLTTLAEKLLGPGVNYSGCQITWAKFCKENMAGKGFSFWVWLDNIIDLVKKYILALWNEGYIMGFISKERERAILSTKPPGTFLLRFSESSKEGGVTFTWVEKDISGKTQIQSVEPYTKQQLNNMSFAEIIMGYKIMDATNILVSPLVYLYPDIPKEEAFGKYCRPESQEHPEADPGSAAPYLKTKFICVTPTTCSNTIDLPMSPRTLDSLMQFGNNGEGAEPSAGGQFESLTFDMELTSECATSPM
Summary of the method: (§3)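 MDA-MB-231 cells (10^5/well) were left to adhere overnight, serum-starved for 4 h in DMEM, then treated with 0.1–30 μmol/L compound (0.5% final DMSO) for 4 h at 37 °C. Lysates were incubated 24 h at room temperature with Eu-cryptate/d2 antibody pairs for phospho-STAT3 (Y705) or total STAT3. The 665/620 nm HTRF ratio was taken and phospho/total normalized. EC50 was obtained by nonlinear regression.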

MDA-MB-231 [14] = assay: Cell cycle arrest in human MDA-MB-231 cells assessed as accumulation at G2 phase at 1 uM measured after 24 hrs by propidium iodide staining based flow cytometry (reference value: 23%); format: functional
MDA-MB-231 [15] = assay: Cell cycle arrest in human MDA-MB-231 cells assessed as accumulation at sub-G0 phase at 3 uM measured after 24 hrs by propidium iodide staining based flow cytometry (reference value: 3%); format: functional
[16] = target: T1, Signal transducer and activator of transcription 3; assay: Inhibition of STAT3 phosphorylation at Y705 in human MDA-MB-231 cells assessed as reduction in ratio of phosphorylated STAT3 to total STAT3 level after 4 hrs by HTRF assay; format: cell-based; summary of the method: as §3
K562 [17] = assay: Antiproliferative activity against human K562 cells measured after 48 hrs by MTT assay; format: functional, cell-based; conditions: K562, 48 h; summary of the method: as §1
MDA-MB-231 [18] = assay: Induction of apoptosis in human MDA-MB-231 cells assessed as viable cells at 10 umol/L measured after 2 hrs by annexin-V-FITC/7-AAD staining based flow cytometric analysis (reference value: 97 to 98%); format: functional; conditions: MDA-MB-231, 2 h, read-out: Activity
MDA-MB-231 [19] = assay: Cell cycle arrest in human MDA-MB-231 cells assessed as accumulation at sub-G0 phase at 30 uM measured after 24 hrs by propidium iodide staining based flow cytometry (reference value: 3%); format: functional
MDA-MB-231 [20] = assay: Induction of apoptosis in human MDA-MB-231 cells assessed as late apoptotic cells at 10 umol/L measured after 24 hrs by annexin-V-FITC/7-AAD staining based flow cytometric analysis relative to control; format: functional
MDA-MB-231 [21] = assay: Cell cycle arrest in human MDA-MB-231 cells assessed as accumulation at G2 phase at 10 uM measured after 24 hrs by propidium iodide staining based flow cytometry (reference value: 23%); format: functional
[22] = target: T1, Signal transducer and activator of transcription 3; assay: Binding affinity to STAT3 in human MDA-MB-231 cells at 100 uM treated for 1 hr followed by thermolysin addition measured after 30 mins by DARTS-Western blot analysis; format: cell-based
Summary of the method: (§4)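 A nondenaturing lysate of MDA-MB-231 cells (M-PER with protease and phosphatase inhibitors) was incubated with compound at 100 μmol/L or DMSO for 1 h at room temperature in the dark. TNC buffer pH 8.0 was added, then thermolysin (1:3000 of protein) for 30 min at room temperature; undigested controls were kept. Run on SDS-PAGE with 10 μg protein per lane, then Western blot with anti-STAT3.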

MDA-MB-231 [23] = assay: Cell cycle arrest in human MDA-MB-231 cells assessed as accumulation at G1 phase at 10 uM measured after 24 hrs by propidium iodide staining based flow cytometry (reference value: 62%); format: functional
MDA-MB-231 [24] = assay: Effect on total STAT3 level in human MDA-MB-231 cells at 0.1 to 30 umol/L after 4 hrs by HTRF assay; format: cell-based; conditions: mda-mb-231, 4 h; summary of the method: as §3
MDA-MB-231 [25] = assay: Induction of apoptosis in human MDA-MB-231 cells assessed as viable cells at 10 umol/L measured after 4 hrs by annexin-V-FITC/7-AAD staining based flow cytometric analysis (reference value: 97 to 98%); format: functional; conditions: MDA-MB-231, 4 h, read-out: Activity
MDA-MB-231 [26] = assay: Cell cycle arrest in human MDA-MB-231 cells assessed as accumulation at S phase at 30 uM measured after 24 hrs by propidium iodide staining based flow cytometry (reference value: 12%); format: functional
MDA-MB-231 [27] = assay: Induction of superoxide generation in human MDA-MB-231 cells at 5 umol/L measured after 24 hrs in presence of NQO1 inhibitor dicoumarol by DHE staining based flow cytometry; format: functional, cell-based; summary of the method: as §2
[28] = target: T1, Signal transducer and activator of transcription 3; assay: Binding affinity to STAT3 in human MDA-MB-231 cells at 100 uM measured after 1 hr by DARTS-Western blot analysis; format: cell-based; summary of the method: as §4
MDA-MB-231 [29] = assay: Cell cycle arrest in human MDA-MB-231 cells assessed as accumulation at S phase at 10 uM measured after 24 hrs by propidium iodide staining based flow cytometry (reference value: 12%); format: functional
MDA-MB-231 [30] = assay: Induction of apoptosis in human MDA-MB-231 cells assessed as early apoptotic cells at 10 umol/L measured after 24 hrs by annexin-V-FITC/7-AAD staining based flow cytometric analysis relative to control; format: functional
MDA-MB-231 [31] = assay: Induction of apoptosis in human MDA-MB-231 cells assessed as viable cells at 10 umol/L measured after 6 hrs by annexin-V-FITC/7-AAD staining based flow cytometric analysis (reference value: 97 to 98%); format: functional; conditions: MDA-MB-231, 6 h, read-out: Activity
MDA-MB-231 [32] = assay: Induction of apoptosis in human MDA-MB-231 cells assessed as viable cells at 10 umol/L measured after 24 hrs by annexin-V-FITC/7-AAD staining based flow cytometric analysis (reference value: 97 to 98%); format: functional; conditions: MDA-MB-231, 24 h, read-out: Activity
MDA-MB-231 [33] = assay: Cell cycle arrest in human MDA-MB-231 cells assessed as accumulation at sub-G0 phase at 10 uM measured after 24 hrs by propidium iodide staining based flow cytometry (reference value: 3%); format: functional
MDA-MB-231 [34] = assay: Induction of apoptosis in human MDA-MB-231 cells assessed as late apoptotic cells at 10 umol/L measured after 6 hrs by annexin-V-FITC/7-AAD staining based flow cytometric analysis relative to control; format: functional
MDA-MB-231 [35] = assay: Induction of apoptosis in human MDA-MB-231 cells assessed as early apoptotic cells at 10 umol/L measured after 6 hrs by annexin-V-FITC/7-AAD staining based flow cytometric analysis relative to control; format: functional
MDA-MB-231 [36] = assay: Induction of apoptosis in human MDA-MB-231 cells assessed as late apoptotic cells at 10 umol/L measured after 8 hrs by annexin-V-FITC/7-AAD staining based flow cytometric analysis relative to control; format: functional
MDA-MB-231 [37] = assay: Induction of apoptosis in human MDA-MB-231 cells assessed as early apoptotic cells at 10 umol/L measured after 8 hrs by annexin-V-FITC/7-AAD staining based flow cytometric analysis relative to control; format: functional

CC(=O)c1cc2c(o1)C(=O)c1ccccc1C2=O [NAPABUCASIN] showed an Activity (MDA-MB-231 [1]) of 15%, an Activity (MDA-MB-231 [2]) of 5% and an IC50 (MDA-MB-231 [3]) of 2100 nM. For the same molecule, the Activity (MDA-MB-231 [4]) was 25%, the Activity (MDA-MB-231 [5]) was 56% and the Activity (MDA-MB-231 [6]) was “Active”. The Activity (MDA-MB-231 [7]) was 56%, the Activity (K562 [8]) was “inactive” and the viability at 10 µM (MDA-MB-231 [9]) was 94%. For the same molecule, the Activity (MDA-MB-231 [10]) was 60%, the Activity (MDA-MB-231 [11]) was 26% and the Activity (MDA-MB-231 [12]) was 13%. The EC50 [13] was 2000 nM, the Activity (MDA-MB-231 [14]) was 22% and the Activity (MDA-MB-231 [15]) was 5%. The EC50 [16] was 1900 nM, the IC50 (K562 [17]) was 1000 nM and the viability at 10 µM (MDA-MB-231 [18]) was 97%. It also gave an Activity (MDA-MB-231 [19]) of 3%, an Activity (MDA-MB-231 [20]) of 19% and an Activity (MDA-MB-231 [21]) of 26%. For the same molecule, the Activity [22] was “Active”, the Activity (MDA-MB-231 [23]) was 56% and the Activity (MDA-MB-231 [24]) was “Non-Toxic”. The viability at 10 µM (MDA-MB-231 [25]) was 97%, the Activity (MDA-MB-231 [26]) was 15% and the Activity (MDA-MB-231 [27]) was “Active”. The Activity [28] was “inactive”, the Activity (MDA-MB-231 [29]) was 14% and the Activity (MDA-MB-231 [30]) was 20%. For the same molecule, the viability at 10 µM (MDA-MB-231 [31]) was 96%, the viability at 10 µM (MDA-MB-231 [32]) was 62% and the Activity (MDA-MB-231 [33]) was 4%.

For O=C1C(=O)c2ccoc2-c2ccccc21, the Activity (MDA-MB-231 [1]) was 15%, the Activity (MDA-MB-231 [2]) was 3% and the IC50 (MDA-MB-231 [3]) was 1800 nM. For the same molecule, the Activity (MDA-MB-231 [4]) was 25%, the Activity (MDA-MB-231 [5]) was 62% and the Activity (MDA-MB-231 [6]) was “Active”. For the same molecule, the Activity (MDA-MB-231 [7]) was 59%, the Activity (K562 [8]) was “inactive” and the Activity (MDA-MB-231 [34]) was 6%. The viability at 10 µM (MDA-MB-231 [9]) was 87%, the Activity (MDA-MB-231 [10]) was 64% and the Activity (MDA-MB-231 [11]) was 22%. It also gave an Activity (MDA-MB-231 [12]) of 15%, an Activity (MDA-MB-231 [14]) of 19% and an Activity (MDA-MB-231 [35]) of 4%. The Activity (MDA-MB-231 [15]) was “inactive”, the IC50 (K562 [17]) was 2800 nM and the viability at 10 µM (MDA-MB-231 [18]) was 96%. For the same molecule, the Activity (MDA-MB-231 [19]) was “inactive”, the Activity (MDA-MB-231 [20]) was 54% and the Activity (MDA-MB-231 [36]) was 8%. For the same molecule, the Activity (MDA-MB-231 [21]) was 24%, the Activity (MDA-MB-231 [37]) was 6% and the Activity (MDA-MB-231 [23]) was 60%. For the same molecule, the viability at 10 µM (MDA-MB-231 [25]) was 95%, the Activity (MDA-MB-231 [26]) was 14% and the Activity (MDA-MB-231 [27]) was “Active”. For the same molecule, the Activity (MDA-MB-231 [29]) was 15%, the Activity (MDA-MB-231 [30]) was 15% and the viability at 10 µM (MDA-MB-231 [31]) was 91%. For the same molecule, the viability at 10 µM (MDA-MB-231 [32]) was 32% and the Activity (MDA-MB-231 [33]) was “inactive”.
